Results from ChEMBL document CHEMBL1122698, “Selective delivery of cytotoxic compounds to cells by the LDL pathway” (1984).

How the values were obtained:
Format in all cases: functional
Homo sapiens [1] = organism: Homo sapiens; assay: The compound was tested for the toxicity of +Me-r-LDL,measured by its ability to inhibit the growth of normal human fibroblasts or chinese hamster ovary (CHO) cells, at concentration 80 ug/mL
Summary of the method: (§1)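 SV-40-transformed human fibroblasts (SV-589) were seeded at 20 000/well and left 4 h. They were then exposed to compound-reconstituted LDL or reconstituted methylated LDL (Me-r-LDL, not recognised by LDL receptors). Doses are given as LDL protein concentration. On day 3 the wells were PBS-washed to remove dead cells, and adherent cells were fixed with 15% formalin for 15 min and stained with crystal violet. Growth was scored visually, with untreated controls scored 4.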

Homo sapiens [2] = organism: Homo sapiens; assay: The compound was tested for the toxicity of +r-LDL,measured by its ability to inhibit the growth of normal human fibroblasts or chinese hamster ovary (CHO) cells, at concentration 80 ug/mL; summary of the method: as §1
Homo sapiens [3] = organism: Homo sapiens; assay: The compound was tested for the toxicity of normal +r-LDL, measured by its ability to inhibit the growth of normal human fibroblasts or chinese hamster ovary (CHO) cells, at concentration 0.5 ug/mL
Summary of the method: (§2)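 Compound reconstituted into LDL (r-LDL) and added to cells; concentration given as LDL protein, roughly equal to compound concentration. Cells plated 20 000/well, left 4 h, then r-LDL added. On day 3, wells washed with PBS to remove dead cells; adherent cells fixed in 15% formalin 15 min, crystal violet stained, scored visually on a 0–6 growth scale (untreated control = 6).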

[4] = The compound was tested for the toxicity of mutant+r-LDL, measured by its ability to inhibit the growth of normal human fibroblasts or chinese hamster ovary (CHO) cells, at concentration 0.5 ug/mL; summary of the method: as §2
Homo sapiens [5] = organism: Homo sapiens; assay: (§3) The compound was tested for the toxicity of normal +r-LDL, measured by its ability to inhibit the growth of normal human fibroblasts or chinese hamster ovary (CHO) cells, at concentration 10 ug/mL; summary of the method: as §2
[6] = The compound was tested for the toxicity of mutant+r-LDL, measured by its ability to inhibit the growth of normal human fibroblasts or chinese hamster ovary (CHO) cells, at concentration 10 ug/mL; summary of the method: as §2
Homo sapiens [7] = organism: Homo sapiens; assay: The compound was tested for the toxicity of normal +r-LDL, measured by its ability to inhibit the growth of normal human fibroblasts or chinese hamster ovary (CHO) cells, at concentration 80 ug/mL
Summary of the method: (§4)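 Normal human fibroblasts were seeded at 20 000/well and held 4 h before addition of compound-reconstituted LDL (r-LDL) or methylated r-LDL. Comparison cells with few LDL receptors were receptor-negative homozygous FH fibroblasts or V-79 CHO cells. Doses are given as LDL protein concentration. On day 3 the cells were PBS-washed, fixed with 15% formalin for 15 min and stained with crystal violet. Growth was scored visually from 0 to 6, with untreated controls at 6.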

Homo sapiens [8] = organism: Homo sapiens; assay: as §3; summary of the method: as §4; remark: listed apart in the source
Homo sapiens [9] = organism: Homo sapiens; assay: The compound was tested for the toxicity of normal +r-LDL, measured by its ability to inhibit the growth of normal human fibroblasts or chinese hamster ovary (CHO) cells, at concentration 20 ug/mL; summary of the method: as §4
[10] = The compound was tested for the toxicity of mutant+r-LDL, measured by its ability to inhibit the growth of normal human fibroblasts or chinese hamster ovary (CHO) cells, at concentration 20 ug/mL; summary of the method: as §4
Homo sapiens [11] = organism: Homo sapiens; assay: The compound was tested for the toxicity of normal+r-LDL, measured by its ability to inhibit the growth of normal human fibroblasts or chinese hamster ovary (CHO) cells, at concentration 10 ug/mL; summary of the method: as §4
Homo sapiens [12] = organism: Homo sapiens; assay: The compound was tested for the toxicity of normal+r-LDL, measured by its ability to inhibit the growth of normal human fibroblasts or chinese hamster ovary (CHO) cells, at concentration 2 ug/mL; summary of the method: as §4
[13] = The compound was tested for the toxicity of mutant+r-LDL, measured by its ability to inhibit the growth of normal human fibroblasts or chinese hamster ovary (CHO) cells, at concentration 2 ug/mL; summary of the method: as §4

## CCCCCCCC/C=C\CCCCCCCCC(=O)O[C@H]1CC[C@@]2(C)C(=CC[C@H]3[C@@H]4CC[C@H](C(C)CCCOC(=O)CCCc5ccc(N(CCCl)CCCl)cc5)C4CC[C@@H]32)C1 (stereo partly drawn)
Homo sapiens [1]
  Growth of cells: 4
Homo sapiens [2]
  Growth of cells: 4

## CCCCCCCC/C=C\CCCCCCCCC(=O)O[C@H]1CC[C@@]2(C)C(=CC[C@H]3[C@@H]4CC[C@H](C(C)C(=O)N5CCOC(CCCCCCCCCCCC)C5)C4CC[C@@H]32)C1 (stereo partly drawn)
Homo sapiens [3]
  Growth of cells: 6
[4]
  Growth of cells: 6

## CCCCCCCC/C=C\CCCCCCCCC(=O)O[C@H]1CC[C@@]2(C)C(=CC[C@H]3[C@@H]4CC[C@H](C(C)COC(=O)N5CCOC(CCCCCCCCCCCC)C5)C4CC[C@@H]32)C1 (stereo partly drawn)
Homo sapiens [5]
  Growth of cells: 6
[6]
  Growth of cells: 6

## CCCCCCCC/C=C\CCCCCCCCC(=O)O[C@H]1CC[C@@]2(C)C(=CC[C@H]3[C@@H]4CC[C@H](C(C)COC(=O)CCCc5ccc(N(CCCl)CCCl)cc5)C4CC[C@@H]32)C1 (stereo partly drawn)
Homo sapiens [1]
  Growth of cells: 4
Homo sapiens [2]
  Growth of cells: 4
Homo sapiens [7]
  Growth of cells: 6

## CCCCCCCC/C=C\CCCCCCCCC(=O)O[C@H]1CC[C@@]2(C)C(=CC[C@H]3[C@@H]4CC[C@H](C(C)COC(=O)N(CCCl)CCCl)C4CC[C@@H]32)C1 (stereo partly drawn)
Homo sapiens [8]
  Growth of cells: 0
[6]
  Growth of cells: 6

## CCCCCCCC/C=C\CCCCCCCCNC(=O)C(C)[C@H]1CC[C@@H]2C1CC[C@H]1[C@H]2CC=C2C[C@@H](OC(=O)CCCCCCCC/C=C\CCCCCCCC)CC[C@@]21C (stereo partly drawn)
Homo sapiens [9]
  Growth of cells: 6
[10]
  Growth of cells: 6

## CCCCCCCC/C=C\CCCCCCCCC(=O)O[C@H]1CC[C@@]2(C)C(=CC[C@H]3[C@@H]4CC[C@H](C(C)COC(=O)NCCCCCCCCCCCC)C4CC[C@@H]32)C1 (stereo partly drawn)
Homo sapiens [5]
  Growth of cells: 6
[6]
  Growth of cells: 6

## CCCCCCCC/C=C\CCCCCCCCN1CC(C)OC(C)C1 (stereo not drawn)
Homo sapiens [3]
  Growth of cells: 0
[4]
  Growth of cells: 0

## CC(C)CCCC(C)C1CCC2C3CC=C4CC(OC(=O)Cc5ccc(N(CCCl)CCCl)cc5)CCC4(C)C3CCC12C (stereo not drawn)
Homo sapiens [9]
  Growth of cells: 6
[10]
  Growth of cells: 6

## CC1=C(/C=C/C(C)=C/C=C/C(C)=C\CN2CCOCC2)C(C)(C)CCC1
Homo sapiens [3]
  Growth of cells: 0
[4]
  Growth of cells: 0

## CCCCCCCC/C=C\CCCCCCCCOC(=O)N(CCCCCCCCCCCC)CC(F)(F)F
Homo sapiens [8]
  Growth of cells: 6
[6]
  Growth of cells: 6

## CCCCCCCC/C=C\CCCCCCCCN1CCOCC1
Homo sapiens [3]
  Growth of cells: 0
[4]
  Growth of cells: 1

## CCCCCCCC/C=C\CCCCCCCCOC(=O)N(CCCCCCCCCCCC)CC(F)F
Homo sapiens [5]
  Growth of cells: 6
[6]
  Growth of cells: 6

## CCCCCCCC/C=C\CCCCCCCCOC(=O)N1CCOC(CCCCCCCCCCCC)C1 (stereo not drawn)
Homo sapiens [5]
  Growth of cells: 6
[6]
  Growth of cells: 6

## CCCCCCCC/C=C\CCCCCCCCOC(=O)N(CCCl)CCCl
Homo sapiens [11]
  Growth of cells: 0
Homo sapiens [12]
  Growth of cells: 2
[6]
  Growth of cells: 0
[13]
  Growth of cells: 5
